According to the M2OR odorant receptor database:
Changes are numbered by the printed parent chain.

Assays:
Settings in all cases: stereoisomer not certain
OR5AC2 (Homo sapiens) = biological target: T1, OR5AC2 (Homo sapiens) (UniProt Q9NZP5)
T1 sequence (whole entry): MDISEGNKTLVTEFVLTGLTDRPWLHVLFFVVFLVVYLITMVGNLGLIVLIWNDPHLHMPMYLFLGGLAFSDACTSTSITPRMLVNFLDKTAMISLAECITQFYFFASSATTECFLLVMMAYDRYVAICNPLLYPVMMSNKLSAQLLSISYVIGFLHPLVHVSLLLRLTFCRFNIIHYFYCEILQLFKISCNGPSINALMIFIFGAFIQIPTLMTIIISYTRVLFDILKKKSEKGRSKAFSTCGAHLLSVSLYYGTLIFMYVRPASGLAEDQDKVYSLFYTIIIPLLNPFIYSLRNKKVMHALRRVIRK
Outline: (§1)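 Assay methods differ from source to source, frequently being transient luciferase assays in mammalian cell lines. For each receptor–molecule pair, the label responsive (active) applies when the original authors judged the measured signal statistically different from baseline, and non-responsive (inactive) applies otherwise.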

OR52N4 (Homo sapiens) = biological target: T2, OR52N4 (Homo sapiens) (UniProt Q8NGI2)
T2 sequence (whole entry): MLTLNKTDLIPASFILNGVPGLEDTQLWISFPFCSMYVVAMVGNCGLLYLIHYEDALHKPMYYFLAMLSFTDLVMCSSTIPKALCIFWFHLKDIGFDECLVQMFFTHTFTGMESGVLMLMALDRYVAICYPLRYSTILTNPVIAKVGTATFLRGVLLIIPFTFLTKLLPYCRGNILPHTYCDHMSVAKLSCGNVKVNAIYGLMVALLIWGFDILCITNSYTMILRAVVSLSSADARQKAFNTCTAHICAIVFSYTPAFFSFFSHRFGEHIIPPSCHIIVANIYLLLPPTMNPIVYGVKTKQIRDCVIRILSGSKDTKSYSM
Outline: as §1

OR52N5 (Homo sapiens) = biological target: T3, OR52N5 (Homo sapiens) (UniProt Q8NH56)
T3 sequence (whole entry): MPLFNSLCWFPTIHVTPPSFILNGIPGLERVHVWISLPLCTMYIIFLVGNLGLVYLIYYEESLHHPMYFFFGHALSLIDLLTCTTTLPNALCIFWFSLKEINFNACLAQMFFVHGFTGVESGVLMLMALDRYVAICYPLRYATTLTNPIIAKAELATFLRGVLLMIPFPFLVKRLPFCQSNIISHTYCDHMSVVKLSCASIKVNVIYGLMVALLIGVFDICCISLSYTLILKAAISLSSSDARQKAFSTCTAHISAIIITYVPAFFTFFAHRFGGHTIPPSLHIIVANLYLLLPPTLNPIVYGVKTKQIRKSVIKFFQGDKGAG
Outline: as §1

OR52R1 (Homo sapiens) = biological target: T4, OR52R1 (Homo sapiens) (UniProt Q8NGF1)
T4 sequence (whole entry): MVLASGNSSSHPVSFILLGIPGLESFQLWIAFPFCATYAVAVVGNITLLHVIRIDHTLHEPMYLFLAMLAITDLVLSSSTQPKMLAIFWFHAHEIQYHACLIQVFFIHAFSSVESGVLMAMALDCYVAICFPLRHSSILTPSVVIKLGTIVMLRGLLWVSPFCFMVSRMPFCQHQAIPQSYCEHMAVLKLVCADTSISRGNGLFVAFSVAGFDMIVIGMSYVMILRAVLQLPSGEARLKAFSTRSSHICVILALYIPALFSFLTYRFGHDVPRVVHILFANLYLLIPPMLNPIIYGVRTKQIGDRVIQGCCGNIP
Outline: as §1

OR52W1 (Homo sapiens) = biological target: T5, OR52W1 (Homo sapiens) (UniProt Q6IF63)
T5 sequence (whole entry): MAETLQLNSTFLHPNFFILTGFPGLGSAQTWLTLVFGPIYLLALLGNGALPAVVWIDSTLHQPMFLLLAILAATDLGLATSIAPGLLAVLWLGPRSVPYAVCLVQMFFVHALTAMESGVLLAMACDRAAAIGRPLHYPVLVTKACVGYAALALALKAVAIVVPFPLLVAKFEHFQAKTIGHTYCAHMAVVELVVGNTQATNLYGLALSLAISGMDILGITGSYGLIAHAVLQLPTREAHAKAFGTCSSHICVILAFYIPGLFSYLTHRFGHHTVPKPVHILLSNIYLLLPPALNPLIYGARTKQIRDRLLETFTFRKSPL
Outline: as §1

OR56A1 (Homo sapiens) = biological target: T6, OR56A1 (Homo sapiens) (UniProt Q8NGH5)
T6 sequence (whole entry): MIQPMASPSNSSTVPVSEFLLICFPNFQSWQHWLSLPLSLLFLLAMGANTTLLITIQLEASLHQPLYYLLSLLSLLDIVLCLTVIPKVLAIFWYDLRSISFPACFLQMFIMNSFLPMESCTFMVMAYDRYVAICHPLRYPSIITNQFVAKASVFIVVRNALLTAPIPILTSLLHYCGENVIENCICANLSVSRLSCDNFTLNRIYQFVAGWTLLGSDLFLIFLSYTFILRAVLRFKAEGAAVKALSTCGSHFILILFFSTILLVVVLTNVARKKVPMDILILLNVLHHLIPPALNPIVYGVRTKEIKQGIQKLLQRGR
Outline: as §1

OR56A3 (Homo sapiens) = biological target: T7, OR56A3 (Homo sapiens) (UniProt Q8NH54)
T7 sequence (whole entry): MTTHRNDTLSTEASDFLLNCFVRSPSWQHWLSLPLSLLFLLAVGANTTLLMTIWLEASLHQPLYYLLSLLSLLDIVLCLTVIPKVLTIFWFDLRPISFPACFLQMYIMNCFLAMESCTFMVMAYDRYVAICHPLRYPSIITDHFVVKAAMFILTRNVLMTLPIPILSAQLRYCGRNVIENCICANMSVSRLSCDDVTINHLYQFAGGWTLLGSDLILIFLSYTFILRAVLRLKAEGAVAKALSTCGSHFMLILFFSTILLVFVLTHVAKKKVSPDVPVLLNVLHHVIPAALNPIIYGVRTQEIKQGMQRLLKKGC
Outline: as §1

OR56A4 (Homo sapiens) = biological target: T8, OR56A4 (Homo sapiens) (UniProt Q8NGH8)
T8 sequence (whole entry): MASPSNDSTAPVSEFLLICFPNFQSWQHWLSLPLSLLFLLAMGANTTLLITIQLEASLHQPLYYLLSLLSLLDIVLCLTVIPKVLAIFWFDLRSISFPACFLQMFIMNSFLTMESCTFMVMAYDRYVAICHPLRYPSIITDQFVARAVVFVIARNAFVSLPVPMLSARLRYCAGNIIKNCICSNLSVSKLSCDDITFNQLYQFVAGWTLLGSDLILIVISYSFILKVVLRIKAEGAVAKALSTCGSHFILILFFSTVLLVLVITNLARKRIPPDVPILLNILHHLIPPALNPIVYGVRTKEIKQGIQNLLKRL
Outline: as §1

OR56B1 (Homo sapiens) = biological target: T9, OR56B1 (Homo sapiens) (UniProt Q8NGI3)
T9 sequence (whole entry): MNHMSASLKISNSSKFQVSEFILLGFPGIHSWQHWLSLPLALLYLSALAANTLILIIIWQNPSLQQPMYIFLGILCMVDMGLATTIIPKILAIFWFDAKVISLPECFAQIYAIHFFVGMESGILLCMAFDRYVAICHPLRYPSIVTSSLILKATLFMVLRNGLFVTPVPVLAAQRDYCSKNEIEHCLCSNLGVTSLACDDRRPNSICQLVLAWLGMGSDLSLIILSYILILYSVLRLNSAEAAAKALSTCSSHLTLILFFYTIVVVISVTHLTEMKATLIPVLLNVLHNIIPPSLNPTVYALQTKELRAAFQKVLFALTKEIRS
Outline: as §1

OR56B4 (Homo sapiens) = biological target: T10, OR56B4 (Homo sapiens) (UniProt Q8NH76)
T10 sequence (whole entry): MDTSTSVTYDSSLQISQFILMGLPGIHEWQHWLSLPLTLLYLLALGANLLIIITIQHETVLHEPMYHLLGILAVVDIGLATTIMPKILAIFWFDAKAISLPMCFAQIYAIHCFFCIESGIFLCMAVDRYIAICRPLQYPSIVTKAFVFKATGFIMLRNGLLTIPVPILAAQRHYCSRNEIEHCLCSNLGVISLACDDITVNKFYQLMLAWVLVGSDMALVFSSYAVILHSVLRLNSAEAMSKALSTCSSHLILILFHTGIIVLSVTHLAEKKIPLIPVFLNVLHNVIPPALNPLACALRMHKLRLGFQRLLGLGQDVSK
Outline: as §1

OR56A5 (Homo sapiens) = biological target: T11, OR56A5 (Homo sapiens) (UniProt P0C7T3)
T11 sequence (whole entry): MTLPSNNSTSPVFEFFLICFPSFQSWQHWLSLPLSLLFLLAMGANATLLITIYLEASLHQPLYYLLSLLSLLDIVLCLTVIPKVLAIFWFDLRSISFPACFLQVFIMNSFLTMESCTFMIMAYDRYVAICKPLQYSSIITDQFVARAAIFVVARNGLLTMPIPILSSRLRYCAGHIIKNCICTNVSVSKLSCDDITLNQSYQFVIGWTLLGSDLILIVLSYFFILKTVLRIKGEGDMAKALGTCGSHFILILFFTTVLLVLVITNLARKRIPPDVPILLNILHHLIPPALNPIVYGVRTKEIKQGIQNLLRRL
Outline: as §1

OR5A1 (Homo sapiens) = biological target: T12, OR5A1 (Homo sapiens) (UniProt Q8NGJ0)
T12 sequence (whole entry): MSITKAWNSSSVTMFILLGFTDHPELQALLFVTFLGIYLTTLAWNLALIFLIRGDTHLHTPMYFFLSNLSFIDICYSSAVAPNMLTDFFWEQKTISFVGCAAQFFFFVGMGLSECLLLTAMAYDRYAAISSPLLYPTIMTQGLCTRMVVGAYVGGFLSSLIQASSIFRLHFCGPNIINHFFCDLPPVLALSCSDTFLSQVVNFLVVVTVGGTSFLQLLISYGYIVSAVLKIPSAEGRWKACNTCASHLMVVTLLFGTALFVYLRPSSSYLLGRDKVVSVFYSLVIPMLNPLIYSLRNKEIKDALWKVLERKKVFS
Outline: as §1

OR5A2 (Homo sapiens) = biological target: T13, OR5A2 (Homo sapiens) (UniProt Q8NGI9)
T13 sequence (whole entry): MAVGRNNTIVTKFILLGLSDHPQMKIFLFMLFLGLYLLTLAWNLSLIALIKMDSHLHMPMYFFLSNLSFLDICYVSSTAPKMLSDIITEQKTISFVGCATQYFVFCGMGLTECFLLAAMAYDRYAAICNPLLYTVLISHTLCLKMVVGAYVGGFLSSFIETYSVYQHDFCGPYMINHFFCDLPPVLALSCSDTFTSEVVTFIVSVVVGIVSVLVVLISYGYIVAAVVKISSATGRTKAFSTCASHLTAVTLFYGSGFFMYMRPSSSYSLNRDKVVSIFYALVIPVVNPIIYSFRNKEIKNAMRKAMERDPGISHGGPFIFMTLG
Outline: as §1

OR5AK2 (Homo sapiens) = biological target: T14, OR5AK2 (Homo sapiens) (UniProt Q8NH90)
T14 sequence (whole entry): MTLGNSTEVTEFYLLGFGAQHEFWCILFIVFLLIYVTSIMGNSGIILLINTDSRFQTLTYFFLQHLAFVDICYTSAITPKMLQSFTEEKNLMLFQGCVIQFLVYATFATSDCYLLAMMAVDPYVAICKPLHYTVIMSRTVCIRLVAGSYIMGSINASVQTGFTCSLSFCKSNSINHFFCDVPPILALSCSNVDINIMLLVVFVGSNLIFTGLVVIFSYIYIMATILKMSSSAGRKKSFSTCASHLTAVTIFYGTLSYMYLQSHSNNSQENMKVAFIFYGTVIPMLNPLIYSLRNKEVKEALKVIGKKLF
Outline: as §1

OR5AN1 (Homo sapiens) = biological target: T15, OR5AN1 (Homo sapiens) (UniProt Q8NGI8)
T15 sequence (whole entry): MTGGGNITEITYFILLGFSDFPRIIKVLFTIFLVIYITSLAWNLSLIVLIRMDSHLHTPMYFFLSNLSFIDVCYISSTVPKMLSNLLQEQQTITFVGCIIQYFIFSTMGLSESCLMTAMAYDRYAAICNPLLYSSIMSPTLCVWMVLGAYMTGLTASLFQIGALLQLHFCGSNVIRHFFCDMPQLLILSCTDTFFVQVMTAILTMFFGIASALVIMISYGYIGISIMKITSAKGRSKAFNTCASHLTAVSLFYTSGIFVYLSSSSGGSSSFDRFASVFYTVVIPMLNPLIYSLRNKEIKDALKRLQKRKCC
Outline: as §1

OR5AP2 (Homo sapiens) = biological target: T16, OR5AP2 (Homo sapiens) (UniProt Q8NGF4)
T16 sequence (whole entry): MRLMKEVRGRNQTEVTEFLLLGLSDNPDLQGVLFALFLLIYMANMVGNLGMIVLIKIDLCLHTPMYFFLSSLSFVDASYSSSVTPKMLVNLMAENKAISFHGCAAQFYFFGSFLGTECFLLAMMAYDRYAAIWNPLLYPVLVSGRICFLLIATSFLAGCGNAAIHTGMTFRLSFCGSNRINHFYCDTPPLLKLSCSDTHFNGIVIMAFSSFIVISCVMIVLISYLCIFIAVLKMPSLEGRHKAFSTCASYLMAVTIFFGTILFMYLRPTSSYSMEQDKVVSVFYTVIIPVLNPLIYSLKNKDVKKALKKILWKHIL
Outline: as §1

OR5A1 D183N = test system: T17, OR5A1 D183N
T17 sequence (whole entry): T12 sequence (whole entry) with D183N
Outline: as §1

OR52Z1P (Homo sapiens) = OR52Z1P (Homo sapiens) (UniProt P0C646)
Outline: as §1

OR5AC1 (Homo sapiens) = OR5AC1 (Homo sapiens) (UniProt P0C628)
Outline: as §1

OR5AL1 (Homo sapiens) = OR5AL1 (Homo sapiens) (UniProt P0C617)
Outline: as §1

Measured: odorant receptor agonist call

OR52Z1P (Homo sapiens), sequence (P0C646 whole entry): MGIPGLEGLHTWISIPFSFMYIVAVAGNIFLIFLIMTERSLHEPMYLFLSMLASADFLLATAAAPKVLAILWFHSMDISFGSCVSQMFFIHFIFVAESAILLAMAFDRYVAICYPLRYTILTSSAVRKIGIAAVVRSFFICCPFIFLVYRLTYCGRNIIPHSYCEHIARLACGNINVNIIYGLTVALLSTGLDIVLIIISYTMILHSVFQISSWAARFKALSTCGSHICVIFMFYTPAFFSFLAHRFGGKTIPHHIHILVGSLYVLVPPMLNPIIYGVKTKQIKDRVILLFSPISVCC
OR5AC1 (Homo sapiens), sequence (P0C628 whole entry): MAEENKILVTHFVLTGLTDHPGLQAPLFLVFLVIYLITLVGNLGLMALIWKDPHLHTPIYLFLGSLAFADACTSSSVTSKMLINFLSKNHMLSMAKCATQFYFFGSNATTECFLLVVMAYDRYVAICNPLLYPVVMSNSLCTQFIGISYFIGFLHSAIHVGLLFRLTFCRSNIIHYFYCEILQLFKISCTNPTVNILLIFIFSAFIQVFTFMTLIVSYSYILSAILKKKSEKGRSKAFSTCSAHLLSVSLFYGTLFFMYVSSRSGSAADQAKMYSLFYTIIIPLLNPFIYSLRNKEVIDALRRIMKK
OR5AL1 (Homo sapiens), sequence (P0C617 whole entry): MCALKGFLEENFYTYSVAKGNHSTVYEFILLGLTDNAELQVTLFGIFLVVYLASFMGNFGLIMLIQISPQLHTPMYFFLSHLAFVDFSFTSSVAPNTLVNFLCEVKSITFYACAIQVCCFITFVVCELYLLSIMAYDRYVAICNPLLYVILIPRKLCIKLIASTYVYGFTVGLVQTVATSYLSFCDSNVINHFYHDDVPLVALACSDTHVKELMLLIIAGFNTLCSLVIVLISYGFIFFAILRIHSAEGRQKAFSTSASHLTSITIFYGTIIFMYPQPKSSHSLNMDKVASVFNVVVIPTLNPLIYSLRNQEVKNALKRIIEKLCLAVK

CC1=CCC2CC1C2(C)C (stereo not drawn)
inactive: OR5AC2 (Homo sapiens)

CCCCCC1CCCC(=O)O1 (stereo not drawn)
active: OR52N5 (Homo sapiens) | OR52R1 (Homo sapiens) | OR56B4 (Homo sapiens)
inactive: OR52N4 (Homo sapiens) | OR52W1 (Homo sapiens) | OR56A1 (Homo sapiens) | OR56A3 (Homo sapiens) | OR56A4 (Homo sapiens) | OR56B1 (Homo sapiens)

CCCCCC(=O)C(C)C(C)=O (stereo not drawn)
not listed: OR5A1 D183N | OR52Z1P (Homo sapiens) | OR5AC1 (Homo sapiens) | OR5AL1 (Homo sapiens)
inactive: all other assays above

CC(C)(C)C1CCCCC1OCCCCO (stereo not drawn)
inactive: OR5AC2 (Homo sapiens)

CC(C)CCCC(C)(C)O
inactive: OR5AC2 (Homo sapiens)

CCCC(S)CCOC(C)=O (stereo not drawn)
not listed: OR56A4 (Homo sapiens) | OR52Z1P (Homo sapiens) | OR5AC1 (Homo sapiens) | OR5AL1 (Homo sapiens)
inactive: all other assays above

CC1CCCCCCCCCCCCC(=O)C1 (stereo not drawn)
active: OR5AN1 (Homo sapiens)
not listed: OR5A1 D183N
inactive: all other assays above
